A short description of assay [1]: Her2 expression decrease, cell viability multiplex – SKBR3 breast tumor cells, AlphaScreen, ATP viability, primary screen (AID 461;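 active = Her2 level under about 52% in both replicate screens, with viability over 70% of control, limit read from the data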;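 as to Her2 level: lower value means less Her2 protein in the cells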;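 as to viability: percent of carrier control wells set as 100% viability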). As to conditions: SKBR3 Her2 protein level, 18-24 h, measured here: SKBR3 viability, ATP luminescence, at 10 µM.
Assay [2] addresses Receptor tyrosine-protein kinase erbB-2 (Homo sapiens) (UniProt P04626). The assay is described as above. As to conditions: 18-24 h, at 10 µM, stronger effect = lower value.
Assay [3] in a line: reduced viability of SK-BR-3 breast cancer cells – cell-based, 24 h, human, pilot screen (AID 572).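 Also: compound exposure lasted between 18 and 24 h rather than exactly 24 h; 100% = carrier-treated control wells.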 Conditions: SK-BR-3 viability, CellTiter-Glo luminescence, at 10 µM, stronger effect = lower value. (In general: Cellular ATP, detected with luciferase, serves as a proxy for viable cell number.)
A short description of assay [4]: HUVEC growth inhibition – cell-based, human, primary screen (AID 575;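 active = viability at or below 30% in both replicate assays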;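 also: 100% = median of untreated cell wells with 0.1% DMSO on each plate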). As to conditions: HUVEC proliferation, CellTiter-Glo luminescence, 72 h; at 10 µM; stronger effect = lower value. In a few lines: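 Assay system: Primary human umbilical vein endothelial cells | Quantity: 1250 cells per well | Medium: Supplemented EBM, 2% fetal bovine serum | Detection: CellTiter-Glo luminescence measuring cellular ATP | Read-out: % viability vs DMSO wells | Plate: Collagen-coated 384-well format | Times: 72 h exposure, 37 °C, 5% CO2, 30 min RT equilibration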

Assay [5] can be described thus: H69AR cell proliferation blockers – human, duplicate replicates, primary screen (AID 580;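 active = viability at or under a set limit in both replicates, limit being median viability minus 3 SD, cut at about 48% in these data, passing the limit was not always enough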;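 also: 100% = mean luminescence of untreated wells and 0% = no signal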). Conditions: H69AR lung tumor cells viability, ATP luminescence, 72 h; at 10 µM; stronger effect = lower value.
The nature of assay [6]: MRP1 drug-resistance reversers in H69AR cells – cell-based, doxorubicin co-treatment, pilot screen (AID 601;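 active = viability loss from added drug above about 55%, and viability with drug at most 40%, in both replicates, limit read from the data, passing the limit was not always enough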). Conditions: CellTiter-Glo, 72 h, at 10 µM; for differential viability (reversal): stronger effect = higher value.
Assay [7] can be described thus: yeast transport mutant growth inhibition pilot in 384-well plates, post-Golgi transport modulator project (AID 636; in the data active = inhibition above about 31%). As to conditions: absorbance 615 nm, about 18 h, stronger effect = higher value.
Assay [8] can be described thus: growth suppression of yeast trafficking mutant, preliminary HTS, modulators of trafficking downstream of Golgi apparatus project, 1536-format plate, OD 615 nm (AID 637; in the data active = inhibition above about 30%). As to conditions: yeast transport mutant growth, absorbance 615 nm, 18 h; stronger effect = higher value.
The mark [9] stands for this setting: H69AR cells + 2 uM doxorubicin, measured here: viability with 2 uM doxorubicin, stronger effect = lower value.
Setting [10] is: H69AR cells, compound alone cytotoxicity.

Molecules are shown by their SMILES. Activity calls are given as the source filed them.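 The calls were made as follows, unless noted: active = viability at or below 10% of carrier control in both of two separate runs; inconclusive = viability at or below 10% in only one of the two runs; inactive = the rest.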

Receptor tyrosine-protein kinase erbB-2 (Homo sapiens), sequence (P04626 whole entry, looked up): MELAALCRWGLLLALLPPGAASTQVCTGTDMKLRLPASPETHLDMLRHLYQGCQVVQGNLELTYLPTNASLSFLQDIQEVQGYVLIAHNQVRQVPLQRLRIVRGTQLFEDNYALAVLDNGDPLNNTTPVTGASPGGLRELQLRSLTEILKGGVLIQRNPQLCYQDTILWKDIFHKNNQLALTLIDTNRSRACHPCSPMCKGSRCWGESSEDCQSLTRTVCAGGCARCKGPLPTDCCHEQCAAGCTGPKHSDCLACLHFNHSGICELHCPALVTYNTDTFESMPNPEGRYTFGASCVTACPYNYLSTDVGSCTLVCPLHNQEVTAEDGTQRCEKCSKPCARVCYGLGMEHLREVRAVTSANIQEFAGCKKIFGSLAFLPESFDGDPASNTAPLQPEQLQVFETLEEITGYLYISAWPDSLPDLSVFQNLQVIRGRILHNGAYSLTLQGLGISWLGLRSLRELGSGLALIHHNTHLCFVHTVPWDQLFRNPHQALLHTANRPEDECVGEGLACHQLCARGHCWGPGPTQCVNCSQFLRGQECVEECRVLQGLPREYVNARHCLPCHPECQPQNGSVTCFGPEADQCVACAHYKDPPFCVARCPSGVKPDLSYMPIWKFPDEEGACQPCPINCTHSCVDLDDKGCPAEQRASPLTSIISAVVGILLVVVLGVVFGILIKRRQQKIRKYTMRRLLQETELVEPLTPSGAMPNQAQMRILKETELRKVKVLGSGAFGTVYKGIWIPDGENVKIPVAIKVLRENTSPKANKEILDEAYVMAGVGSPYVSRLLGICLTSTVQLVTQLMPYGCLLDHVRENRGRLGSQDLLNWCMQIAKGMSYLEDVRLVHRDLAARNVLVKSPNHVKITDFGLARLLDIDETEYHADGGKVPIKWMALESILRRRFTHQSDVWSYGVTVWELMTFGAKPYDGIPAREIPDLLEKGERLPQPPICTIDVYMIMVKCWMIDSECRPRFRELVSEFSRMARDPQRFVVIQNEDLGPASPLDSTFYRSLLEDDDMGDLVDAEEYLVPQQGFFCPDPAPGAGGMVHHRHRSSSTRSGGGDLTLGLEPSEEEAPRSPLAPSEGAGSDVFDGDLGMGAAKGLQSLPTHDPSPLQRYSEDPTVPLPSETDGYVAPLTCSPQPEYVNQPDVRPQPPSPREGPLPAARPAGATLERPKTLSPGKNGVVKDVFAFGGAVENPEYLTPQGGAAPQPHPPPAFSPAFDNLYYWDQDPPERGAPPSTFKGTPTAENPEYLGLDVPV

Take `CCOc1ccc(NC(=O)c2ccccc2O)cc1`: the viability in assay [1] is 87.5%; in assay [3] it was 87.5% (inactive); in assay [4], 90.4% (inactive); in assay [5], 101% (inactive); in assay [6] (setting [9]), 90.5%; in assay [6] (setting [10]) it was 101%. In assay [2], the Her2 level is 87.5% (inactive). Moreover, the differential viability (reversal) in assay [6] (H69AR cells + 2 uM doxorubicin) was 10.1% (inactive). The inhibition in assay [7] is -1.22% (inactive); in assay [8], -2.7% (inactive).

In the case of `Cc1nnc(NCCc2ccccc2)n(N)c1=O`, the viability in assay [1] was 107%; in assay [3] it was 107% (inactive); in assay [4], 120% (inactive); in assay [5], 94.1% (inactive); in assay [6] (setting [9]) it was 97.8%; in assay [6] (setting [10]), 94.1%. Further, the Her2 level in assay [2] is 104% (inactive). Moreover, the differential viability (reversal) in assay [6] (H69AR cells + 2 uM doxorubicin) is -3.7% (inactive). Further, the inhibition is -0.4% (inactive) in assay [7] and -9.03% (inactive) in assay [8].

Turning to `CCOC(=O)c1ccc(CC2S/C(=C(\C#N)C(C)=O)NC2=O)cc1` (stereo not given), the viability in assay [1] is 91.5%; in assay [3] it was 91.5% (inactive); in assay [4] it was 95.7% (inactive); in assay [5] it was 89.6% (inactive); in assay [6] (setting [9]) it was 93.7%; in assay [6] (setting [10]) it was 89.6%. Moreover, the Her2 level in assay [2] is 89.5% (inactive). Moreover, the differential viability (reversal) in assay [6] (H69AR cells + 2 uM doxorubicin) is -4.15% (inactive). For the same compound, the inhibition is -6.53% (inactive) in assay [7] and 1.94% (inactive) in assay [8].

As to `Cc1cc(C(=O)N2CCN(c3ncccn3)CC2)cs1`, the viability in assay [1] was 90%; in assay [3], 90% (inactive); in assay [4], 104% (inactive); in assay [5] it was 102% (inactive); in assay [6] (setting [9]) it was 90.8%; in assay [6] (setting [10]) it was 102%. Further, in assay [2], the Her2 level is 94.5% (inactive). Also, the differential viability (reversal) in assay [6] (H69AR cells + 2 uM doxorubicin) was 11.2% (inactive). Moreover, the inhibition is -5.87% (inactive) in assay [7] and -1.15% (inactive) in assay [8].

Take `COc1ccccc1C(=O)n1nc(-c2ccccc2)nc1N`: the viability is 91% in assay [1]; 91% (inactive) in assay [3]; 110% (inactive) in assay [4]; 87.9% (inactive) in assay [5]; 90.5% in assay [6] (setting [9]); 87.9% in assay [6] (setting [10]). Also, the Her2 level in assay [2] is 90% (inactive). In assay [6] (H69AR cells + 2 uM doxorubicin), the differential viability (reversal) was -2.62% (inactive). Further, the results for the inhibition in assay [7] and in assay [8] were -3.29% (inactive) and 3.77% (inactive), respectively.

As to `COc1ccc(C)cc1NC(=O)CN(Cc1nnc(-c2ccc(Cl)cc2)o1)C1CCCC1`, the viability is 89% in assay [1]; 89% (inactive) in assay [3]; 84.5% (inactive) in assay [4]; 4.7% (active) in assay [5]; 38.6% in assay [6] (setting [9]); 4.7% in assay [6] (setting [10]). For the same compound, the Her2 level in assay [2] was 89.5% (inactive). In assay [6] (H69AR cells + 2 uM doxorubicin), the differential viability (reversal) is -33.9% (inactive). Also, the inhibition was -4.73% (inactive) in assay [7] and -2.95% (inactive) in assay [8].

As for `Cc1cc2c(cc(C(=O)NCc3cccnc3)n2Cc2ccc(Cl)cc2)o1`, the viability in assay [1] is 92%; in assay [3], 92% (inactive); in assay [4], 103% (inactive); in assay [5] it was 98.2% (inactive); in assay [6] (setting [9]) it was 98.5%; in assay [6] (setting [10]), 98.2%. Besides, in assay [2], the Her2 level was 68.5% (inactive). For the same compound, the differential viability (reversal) in assay [6] (H69AR cells + 2 uM doxorubicin) was -0.245% (inactive). Moreover, the inhibition was -1.45% (inactive) in assay [7] and -3.33% (inactive) in assay [8].

On to `O=c1cc(CN2CCN(c3ccc(F)cc3)CC2)nc2sccn12`, for which the viability is 85% in assay [1]; 85% (inactive) in assay [3]; 87.9% (inactive) in assay [4]; 87.2% (inactive) in assay [5]; 92.1% in assay [6] (setting [9]); 87.2% in assay [6] (setting [10]). For the same compound, in assay [2], the Her2 level is 118% (inactive). The differential viability (reversal) in assay [6] (H69AR cells + 2 uM doxorubicin) was -4.83% (inactive). Moreover, the figures for the inhibition in assay [7] and in assay [8] were 5.45% (inactive) and -14.2% (inactive), respectively.

On to `O=C(Nc1ccc(Cl)cc1C(=O)Nc1ccncc1)c1ccco1`, for which the viability was 121% in assay [1]; 121% (inactive) in assay [3]; 70.1% (inactive) in assay [4]; 41.3% (active) in assay [5]; 60.5% in assay [6] (setting [9]); 41.3% in assay [6] (setting [10]). The Her2 level in assay [2] is 48.5% (active). For the same compound, the differential viability (reversal) in assay [6] (H69AR cells + 2 uM doxorubicin) is -19.2% (inactive). In addition, the inhibition in assay [7] was -1.84% (inactive); in assay [8] it was -1.59% (inactive).

Regarding `O=C(CCS(=O)(=O)c1cccc2nonc12)Nc1cccc2c1CCCC2`, the viability in assay [1] was 94.5%; in assay [3] it was 94.5% (inactive); in assay [4], 103% (inactive); in assay [5], 95.5% (inactive); in assay [6] (setting [9]), 83.5%; in assay [6] (setting [10]) it was 95.5%. For the same compound, the Her2 level in assay [2] is 114% (inactive). Moreover, the differential viability (reversal) in assay [6] (H69AR cells + 2 uM doxorubicin) is 12% (inactive). Besides, the figures for the inhibition in assay [7] and in assay [8] were -6.44% (inactive) and -3.65% (inactive), respectively.

With `Cc1ccc(-c2cc(C(=O)NCCN3CCOCC3)no2)cc1`, the viability in assay [1] is 86.5%; in assay [3], 86.5% (inactive); in assay [4], 95.3% (inactive); in assay [5], 99.8% (inactive); in assay [6] (setting [9]), 87%; in assay [6] (setting [10]) it was 99.8%. For the same compound, the Her2 level in assay [2] is 120% (inactive). Moreover, the differential viability (reversal) in assay [6] (H69AR cells + 2 uM doxorubicin) is 12.7% (inactive). Moreover, the inhibition is 3.07% (inactive) in assay [7] and -6.83% (inactive) in assay [8].

Turning to `CCC(NC(=O)Nc1cc(OC)c(OC)c(OC)c1)(C(F)(F)F)C(F)(F)F`, the viability in assay [1] was 112%; in assay [3] it was 112% (inactive); in assay [4], 105% (inactive); in assay [5], 93% (inactive); in assay [6] (setting [9]) it was 101%; in assay [6] (setting [10]) it was 93%. In addition, the Her2 level in assay [2] was 83.5% (inactive). The differential viability (reversal) in assay [6] (H69AR cells + 2 uM doxorubicin) was -7.81% (inactive). For the same compound, the inhibition in assay [7] is -4.47% (inactive); in assay [8] it was 11% (inactive).

As to `O=C(CCc1nc2ccccc2s1)OCC(=O)N1CCN(C(=O)c2ccco2)CC1`, the viability was 117% in assay [1]; 117% (inactive) in assay [3]; 91.1% (inactive) in assay [4]; 90.5% (inactive) in assay [5]; 86.8% in assay [6] (setting [9]); 90.5% in assay [6] (setting [10]). Moreover, in assay [2], the Her2 level is 93.5% (inactive). Moreover, in assay [6] (H69AR cells + 2 uM doxorubicin), the differential viability (reversal) was 3.61% (inactive). Besides, the inhibition was -5.41% (inactive) in assay [7] and -0.48% (inactive) in assay [8].

With `O=C(CSc1nnc(-c2ccccc2F)o1)OCc1ccccc1`, the viability in assay [1] was 83.5%; in assay [3], 83.5% (inactive); in assay [4] it was 102% (inactive); in assay [5] it was 102% (inactive); in assay [6] (setting [9]), 84.3%; in assay [6] (setting [10]), 102%. The Her2 level in assay [2] is 88.5% (inactive). The differential viability (reversal) in assay [6] (H69AR cells + 2 uM doxorubicin) was 17.8% (inactive). The inhibition was -5.68% (inactive) in assay [7] and 2.95% (inactive) in assay [8].

As for `COc1ccc(OC)c(-c2nnc(SCC(=O)NC3CCCCC3)o2)c1`, the viability in assay [1] was 93.5%; in assay [3], 93.5% (inactive); in assay [4], 96.2% (inactive); in assay [5] it was 98.5% (inactive); in assay [6] (setting [9]) it was 92.2%; in assay [6] (setting [10]), 98.5%. Further, in assay [2], the Her2 level was 99.5% (inactive). The differential viability (reversal) in assay [6] (H69AR cells + 2 uM doxorubicin) is 6.21% (inactive). For the same compound, the inhibition in assay [7] was 0% (inactive); in assay [8] it was -13.4% (inactive).

Regarding `CCc1nnc(NC(=O)CSc2nnc3scc(-c4ccc(C)cc4)n23)s1`, the viability is 100% in assay [1]; 100% (inactive) in assay [3]; 108% (inactive) in assay [4]; 96.6% (inactive) in assay [5]; 96.7% in assay [6] (setting [9]); 96.6% in assay [6] (setting [10]). For the same compound, the Her2 level in assay [2] is 95.5% (inactive). For the same compound, in assay [6] (H69AR cells + 2 uM doxorubicin), the differential viability (reversal) is -0.05% (inactive). Further, the inhibition in assay [7] is -3.15% (inactive); in assay [8], -1.27% (inactive).

A word on the viability: it is a read-out of living cells in per cent, often relative to untreated cells. For orientation: inhibition means the change of the read-out against control, counted positive when it falls.

Values taken from PubChem BioAssay.
